pIC50: −log10 of the molar value.
Assays:
A549 = assay: Antiproliferative activity against human A549 cells assessed as reduction in cell viability after 72 hrs by ATPlite assay; assay type: functional, cell-based; conditions: A549, 72 h
Summary of the method: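 IC50 values were determined on a panel of four human cancer lines (HCT-116, A-549, HL-60, A-375), with camptothecin and etoposide as reference compounds.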

[1] = Antiproliferative activity against human HCT116 cells assessed as reduction in cell viability at 1 uM after 72 hrs by ATPlite assay; assay type: functional; conditions: HCT-116, 72 h, read-out: GI
Summary of the method: (§1)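 HCT-116 human colon cancer cells exposed to compound for 72 h at 20, 10 or 1 μM. Growth inhibition is expressed as percentage relative to nontreated cells.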

A-375 = assay: Antiproliferative activity against human A375 cells assessed as reduction in cell viability after 72 hrs by ATPlite assay; assay type: functional, cell-based; conditions: A-375, 72 h
Summary of the method: (§2)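 IC50 determined in human cancer cell lines (HCT-116, A-375 melanoma, HL-60, A-549). Camptothecin and etoposide served as reference compounds.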

[2] = Antiproliferative activity against human HCT116 cells assessed as reduction in cell viability after 72 hrs by ATPlite assay; assay type: functional, cell-based; conditions: HCT-116, 72 h; summary of the method: as §2
[3] = Antiproliferative activity against human HCT116 cells assessed as reduction in cell viability at 10 uM after 72 hrs by ATPlite assay; assay type: functional; conditions: HCT-116, 72 h, read-out: GI; summary of the method: as §1
[4] = Antiproliferative activity against human HCT116 cells assessed as reduction in cell viability at 20 uM after 72 hrs by ATPlite assay; assay type: functional; conditions: HCT-116, 72 h, read-out: GI; summary of the method: as §1
[5] = Antiproliferative activity against human HL60 cells assessed as reduction in cell viability after 72 hrs by ATPlite assay; assay type: functional, cell-based; conditions: HL-60, 72 h; summary of the method: as §2

Structure (SMILES) | pIC50 (A549) | inhibition of growth at 1 µM [1] | pIC50 (A-375) | pIC50 [2] | inhibition of growth at 10 µM [3] | inhibition of growth at 20 µM [4] | pIC50 [5]
CC(C)(C)OC(=O)NCC#CC1=C[C@@H]2C[C@@]3(OC(=O)C=C13)[C@H]1CCCCN21 | 5.58 | 79.3% | 6.44 | 5.78 | 100% | 100% | 5.30
CC(C)(C)OC(=O)NC1CCC(C#CC2=C[C@@H]3C[C@@]4(OC(=O)C=C24)[C@H]2CCCCN32)CC1 (stereo partly specified) | – | 93.4% | – | – | 100% | 100% | –
O=C1C=C2C(C#Cc3ccc(F)cc3)=C[C@@H]3C[C@@]2(O1)[C@H]1CCCCN31 | 5.40 | 87.3% | 5.55 | 5.61 | 99.9% | 100% | < 5.00
O=Cc1ccc(C2=C[C@@H]3C[C@@]4(OC(=O)C=C24)[C@H]2CCCCN32)cc1 | – | -0.7% | – | – | 9.5% | 34.6% | –
Cc1ccc(C#CC2=C[C@@H]3C[C@@]4(OC(=O)C=C24)[C@H]2CCCCN32)cc1 | < 5.00 | 64% | 5.76 | – | 100% | 100% | < 5.00
O=C1C=C2C(C#CCCCO)=C[C@@H]3C[C@@]2(O1)[C@H]1CCCCN31 | – | 5.9% | – | – | 64.3% | 96.9% | –
Cc1cccc(C2=C[C@@H]3C[C@@]4(OC(=O)C=C24)[C@H]2CCCCN32)c1 | – | 5.7% | – | – | 15.6% | 33.8% | –
O=C1C=C2C(c3ccco3)=C[C@@H]3C[C@@]2(O1)[C@H]1CCCCN31 | – | 6% | – | – | 23.8% | 45.5% | –
O=C1C=C2C(I)=C[C@@H]3C[C@@]2(O1)[C@H]1CCCCN31 | – | 80.9% | – | – | 100% | 100% | –
O=C1C=C2C(C#CC3CC3)=C[C@@H]3C[C@@]2(O1)[C@H]1CCCCN31 | – | 5.9% | – | – | 94.8% | 93.9% | –
COC(=O)c1ccc(C2=C[C@@H]3C[C@@]4(OC(=O)C=C24)[C@H]2CCCCN32)cc1 | – | -3.6% | – | – | 10.5% | 23.9% | –
O=C1C=C2C(c3ccc(C(F)(F)F)cc3)=C[C@@H]3C[C@@]2(O1)[C@H]1CCCCN31 | – | -1.5% | – | – | 47.9% | 80.4% | –
CC(C)(O)C#CC1=C[C@@H]2C[C@@]3(OC(=O)C=C13)[C@H]1CCCCN21 | – | 10.3% | – | – | 91.6% | 97.7% | –
C[Si](C)(C)C#CC1=C[C@@H]2C[C@@]3(OC(=O)C=C13)[C@H]1CCCCN21 | – | 10.1% | – | – | 99% | 99.3% | –
CC(C)(C)OC(=O)NCCCC#CC1=C[C@@H]2C[C@@]3(OC(=O)C=C13)[C@H]1CCCCN21 | – | 60.1% | – | – | 98.8% | 99.9% | –
O=C1C=C2C(C#CCO)=C[C@@H]3C[C@@]2(O1)[C@H]1CCCCN31 | – | 5% | – | – | 94.9% | 98.9% | –
CCCCCC#CC1=C[C@@H]2C[C@@]3(OC(=O)C=C13)[C@H]1CCCCN21 | – | 10.2% | – | – | 96.6% | 97.5% | –

Structure (SMILES) | pIC50 (A549) | inhibition of growth at 1 µM [1] | pIC50 (A-375) | pIC50 [2] | inhibition of growth at 10 µM [3] | inhibition of growth at 20 µM [4] | pIC50 [5]
O=C1C=C2C(c3ccccc3)=C[C@@H]3C[C@@]2(O1)[C@H]1CCCCN31 | – | -3.8% | – | – | 9.2% | 24.1% | –
O=C1C=C2C(c3ccc(Br)cc3)=C[C@@H]3C[C@@]2(O1)[C@H]1CCCCN31 | – | -5.2% | – | – | 23% | 60.1% | –
CC(C)(C)c1ccc(C2=C[C@@H]3C[C@@]4(OC(=O)C=C24)[C@H]2CCCCN32)cc1 | – | 0.9% | – | – | 9.7% | 30.6% | –
Cc1ccc(C2=C[C@@H]3C[C@@]4(OC(=O)C=C24)[C@H]2CCCCN32)cc1 | – | 0.3% | – | – | 11.7% | 30% | –
O=C1C=C2C(C#Cc3cccnc3)=C[C@@H]3C[C@@]2(O1)[C@H]1CCCCN31 | 5.36 | 96.4% | 6.02 | – | 100% | 100% | < 5.00
CC(C)(C)C#CC1=C[C@@H]2C[C@@]3(OC(=O)C=C13)[C@H]1CCCCN21 | – | 25.2% | – | – | 98.8% | 100% | –
CCN(CC)c1ccc(C#CC2=C[C@@H]3C[C@@]4(OC(=O)C=C24)[C@H]2CCCCN32)cc1 | – | 98.2% | – | – | 100% | 100% | –
O=C1C=C2C(C#Cc3ccccc3C(F)(F)F)=C[C@@H]3C[C@@]2(O1)[C@H]1CCCCN31 | – | 55.8% | – | – | 99.9% | 100% | –
O=C1C=C2C(C#CC3CCCCC3)=C[C@@H]3C[C@@]2(O1)[C@H]1CCCCN31 | – | 49.3% | – | – | 99.8% | 100% | –
O=C1C=C2C(C#Cc3ccc(N4CCCCC4)cc3)=C[C@@H]3C[C@@]2(O1)[C@H]1CCCCN31 | – | 98% | – | – | 100% | 100% | –
O=C1C=C2C(C#CC3C=CCCC3)=C[C@@H]3C[C@@]2(O1)[C@H]1CCCCN31 (stereo partly specified) | – | 3.3% | – | – | 98.1% | 97.3% | –
CCCCC#CC1=C[C@@H]2C[C@@]3(OC(=O)C=C13)[C@H]1CCCCN21 | – | 7.6% | – | – | 98.1% | 99.5% | –
O=C1C=C2C(c3ccc(-c4ccccc4)cc3)=C[C@@H]3C[C@@]2(O1)[C@H]1CCCCN31 | – | 5.4% | – | – | 52.6% | 82.8% | –
O=C1C=C2C(c3ccc(F)cc3)=C[C@@H]3C[C@@]2(O1)[C@H]1CCCCN31 | – | 2.1% | – | – | 9.9% | 24% | –
CC[C@@]1(O)C(=O)OCc2c1cc1n(c2=O)Cc2cc3ccccc3nc2-1 [CAMPTOTHECIN] | 8.05 | – | 7.89 | 8.52 | – | – | 7.46
COc1cccc2c1C(=O)c1c(O)c3c(c(O)c1C2=O)C[C@@](O)(C(=O)CO)C[C@@H]3O[C@H]1C[C@H](N)[C@H](O)[C@H](C)O1 [DOXORUBICIN] | – | 99.6% | – | – | 94.3% | 95.6% | –
COc1cc([C@@H]2c3cc4c(cc3[C@@H](O[C@@H]3O[C@@H]5CO[C@@H](C)O[C@H]5[C@H](O)[C@H]3O)[C@H]3COC(=O)[C@H]23)OCO4)cc(OC)c1O [ETOPOSIDE] | – | – | – | < 5.00 | – | – | 6.07

Reference: ChEMBL document CHEMBL3813637, “Synthesis and Antiproliferative and Metabolic Evaluations of Novel Securinine Derivatives” (ACS Med Chem Lett, 2016)
